Reference: ChEMBL document CHEMBL1134576, “Discovery of potent antagonists of leukocyte function-associated antigen-1/intercellular adhesion molecule-1 interaction. 3. Amide (C-ring) structure-activity relationship and improvement of overall properties of arylthio cinnamides” (J Med Chem, 2001)
Values after ≈ are worked out from the molar mass of the structure shown. Values joined by “and” are separate entries in the source; they are usually repeats but may differ in a detail not shown here. Equal entries are not always repeated.

Key:
[1] = target: Intercellular adhesion molecule (ICAM-1), Integrin alpha-L/beta-2 (Homo sapiens, UniProt P05107+P20701); experiment: Ability to antagonise the Leukocyte function-associated Antigen-1/ Intracellular Adhesion molecule-1 interaction (LFA-1/ICAM-1); format: functional
JY = experiment: Inhibition of JY8 cell adhesion process (The assay was run with 1% fetal bovine serum); format: functional, cell-based; settings: Homo sapiens, JY-8
Outline: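 JY-8 cells […] in the presence of 1% fetal bovine serum. Six concentrations from 6.4 × 10^-9 to 2 × 10^-5 were run in duplicate. IC50 is the mean of repeat measurements, with the range given.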

[2] = Half life period after iv dose in rat; format: ADME, organism-based; settings: in vivo
Outline: (§1)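 Rats (n = 4/group) received 5 mg/kg either iv as a slow jugular bolus or po by gavage. The terminal-phase rate constant gave t1/2 and AUC extrapolated to infinity. F compares oral with iv AUC.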

[3] = Clearance after iv dose in rat; settings: in vivo
Rattus norvegicus [4] = experiment: Cmax value after po dose in rat; format: ADME, organism-based; parameters: route oral; settings: in vivo; outline: as §1
[5] = Oral bioavailability in rat; format: ADME, organism-based; settings: in vivo; outline: as §1
[6] = Mean residence time after po dose in rat; format: ADME, organism-based; settings: in vivo; outline: as §1
Rattus norvegicus [7] = experiment: mean arterial pressure in a rat model of reperfusion after 5 min at 50 mg/kg dose; format: functional, Artery
Rattus norvegicus [8] = experiment: heart rate in a rat model of reperfusion after 120 min at 50 mg/kg dose
Rattus norvegicus [9] = experiment: rate pressure product in a rat model of reperfusion after 5 min at 50 mg/kg dose; format: functional
[10] = Clearance after intravenous dose in rat; settings: in vivo, CL
Rattus norvegicus [11] = experiment: Clearance after intravenous dose in rat; settings: in vivo
Rattus norvegicus [12] = experiment: mean arterial pressure in a rat model of reperfusion after 120 min at 50 mg/kg dose; format: functional, Artery
Rattus norvegicus [13] = experiment: rate pressure product in a rat model of ischemia immediately prior to the occlusion at 50 mg/kg dose; format: functional
Rattus norvegicus [14] = experiment: mean arterial pressure in a rat model of reperfusion after 180 min at 50 mg/kg dose; format: functional, Artery
Rattus norvegicus [15] = experiment: heart rate in a rat model of ischemia after 15 min at 3 mg/kg dose; format: functional
Rattus norvegicus [16] = experiment: heart rate in a rat model of ischemia immediately prior to the occlusion at 3 mg/kg dose; format: functional
Rattus norvegicus [17] = experiment: rate pressure product in a rat model of reperfusion after 5 min at 3 mg/kg dose; format: functional
Rattus norvegicus [18] = experiment: Half life period after intravenous dose in rat; format: ADME, organism-based; settings: in vivo; outline: as §1
Rattus norvegicus [19] = experiment: mean arterial pressure in a rat model of ischemia after 15 min at 50 mg/kg dose; format: functional, Artery
Rattus norvegicus [20] = experiment: mean arterial pressure in a rat model of ischemia immediately prior to the occlusion at 50 mg/kg dose; format: functional, Artery
Rattus norvegicus [21] = experiment: mean arterial pressure in a rat model of ischemia after 15 min at 3 mg/kg dose; format: functional, Artery
Rattus norvegicus [22] = experiment: mean arterial pressure in a rat model of reperfusion after 5 min at 3 mg/kg dose; format: functional, Artery
Rattus norvegicus [23] = experiment: rate pressure product in a rat model of reperfusion after 120 min at 50 mg/kg dose; format: functional
Rattus norvegicus [24] = experiment: heart rate in a rat model of ischemia after 15 min at 50 mg/kg dose; format: functional
Rattus norvegicus [25] = experiment: mean arterial pressure in a rat model of reperfusion after 180 min at 3 mg/kg dose; format: functional, Artery
Rattus norvegicus [26] = experiment: heart rate in a rat model of ischemia immediately prior to the occlusion at 50 mg/kg dose; format: functional
Rattus norvegicus [27] = experiment: rate pressure product in a rat model of reperfusion after 60 min at 50 mg/kg dose; format: functional
Rattus norvegicus [28] = experiment: heart rate pressure in a rat model of reperfusion after 60 min at 3 mg/kg dose; format: functional
Rattus norvegicus [29] = experiment: mean arterial pressure in a rat model of reperfusion after 120 min at 3 mg/kg dose; format: functional, Artery
Rattus norvegicus [30] = experiment: mean arterial pressure in a rat model of reperfusion after 60 min at 50 mg/kg dose; format: functional, Artery
Rattus norvegicus [31] = experiment: rate pressure product in a rat model of ischemia immediately prior to the occlusion at 3 mg/kg dose; format: functional
Rattus norvegicus [32] = experiment: heart rate in a rat model of reperfusion after 60 min at 50 mg/kg dose; format: functional
Rattus norvegicus [33] = experiment: heart rate pressure in a rat model of reperfusion after 5 min at 3 mg/kg dose; format: functional
Rattus norvegicus [34] = experiment: rate pressure product in a rat model of ischemia after 15 min at 50 mg/kg dose; format: functional
Rattus norvegicus [35] = experiment: heart rate in a rat model of reperfusion after 180 min at 50 mg/kg dose
Rattus norvegicus [36] = experiment: rate pressure product in a rat model of reperfusion after 180 min at 3 mg/kg dose; format: functional
Rattus norvegicus [37] = experiment: mean arterial pressure in a rat model of ischemia immediately prior to the occlusion at 3 mg/kg dose; format: functional, Artery
Rattus norvegicus [38] = experiment: heart rate pressure in a rat model of reperfusion after 180 min at 3 mg/kg dose; format: functional
Rattus norvegicus [39] = experiment: rate pressure product in a rat model of reperfusion after 60 min at 3 mg/kg dose; format: functional
Rattus norvegicus [40] = experiment: mean arterial pressure in a rat model of reperfusion after 60 min at 3 mg/kg dose; format: functional, Artery
Rattus norvegicus [41] = experiment: rate pressure product in a rat model of reperfusion after 120 min at 3 mg/kg dose; format: functional
Canis familiaris [42] = experiment: Mean residence time after po dose in dog; settings: in vivo
Canis familiaris [43] = experiment: Cmax value after po dose in dog; settings: in vivo
Rattus norvegicus [44] = experiment: heart rate in a rat model of reperfusion after 5 min at 50 mg/kg dose; format: functional
Rattus norvegicus [45] = experiment: rate pressure product in a rat model of ischemia after 15 min at 3 mg/kg dose; format: functional
Rattus norvegicus [46] = experiment: heart rate pressure in a rat model of reperfusion after 120 min at 3 mg/kg dose; format: functional
Rattus norvegicus [47] = experiment: rate pressure product in a rat model of reperfusion after 180 min at 50 mg/kg dose; format: functional
[48] = Cmax value after po dose; format: ADME, organism-based; parameters: route oral; settings: in vivo
[49] = Percent oral bioavailability after po dose; format: ADME, organism-based; settings: eutheria, in vivo

Sequence of Intercellular adhesion molecule (ICAM-1), Integrin alpha-L/beta-2 (P20701 whole entry): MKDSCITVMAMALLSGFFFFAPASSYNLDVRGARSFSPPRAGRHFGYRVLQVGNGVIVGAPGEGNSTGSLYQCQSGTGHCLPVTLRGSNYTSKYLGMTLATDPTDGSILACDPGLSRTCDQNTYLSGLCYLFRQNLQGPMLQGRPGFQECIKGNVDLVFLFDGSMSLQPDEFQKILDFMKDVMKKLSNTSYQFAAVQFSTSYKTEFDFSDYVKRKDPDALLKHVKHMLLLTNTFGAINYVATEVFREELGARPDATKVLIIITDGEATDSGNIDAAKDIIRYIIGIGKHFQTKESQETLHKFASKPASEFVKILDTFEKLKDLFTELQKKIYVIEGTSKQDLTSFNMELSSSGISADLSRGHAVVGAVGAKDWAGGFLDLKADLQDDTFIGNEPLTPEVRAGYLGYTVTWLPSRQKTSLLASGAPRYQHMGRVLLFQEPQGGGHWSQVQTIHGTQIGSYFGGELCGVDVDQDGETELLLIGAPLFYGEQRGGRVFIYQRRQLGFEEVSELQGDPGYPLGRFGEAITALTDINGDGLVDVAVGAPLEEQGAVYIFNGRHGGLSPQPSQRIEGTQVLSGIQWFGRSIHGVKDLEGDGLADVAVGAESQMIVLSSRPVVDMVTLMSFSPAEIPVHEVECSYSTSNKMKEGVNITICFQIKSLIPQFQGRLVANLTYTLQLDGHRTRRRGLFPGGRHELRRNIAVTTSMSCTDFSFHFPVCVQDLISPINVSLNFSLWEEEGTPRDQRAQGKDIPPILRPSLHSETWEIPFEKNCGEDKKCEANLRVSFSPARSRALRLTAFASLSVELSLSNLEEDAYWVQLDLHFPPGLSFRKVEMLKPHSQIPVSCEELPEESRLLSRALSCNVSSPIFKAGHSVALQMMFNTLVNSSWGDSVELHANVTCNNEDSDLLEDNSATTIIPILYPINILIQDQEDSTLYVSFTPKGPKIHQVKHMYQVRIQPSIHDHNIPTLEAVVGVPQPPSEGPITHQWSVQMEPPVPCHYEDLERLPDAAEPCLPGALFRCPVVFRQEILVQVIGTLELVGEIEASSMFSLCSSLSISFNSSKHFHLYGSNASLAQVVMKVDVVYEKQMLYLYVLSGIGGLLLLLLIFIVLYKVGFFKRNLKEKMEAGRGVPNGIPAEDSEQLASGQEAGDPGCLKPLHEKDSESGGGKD
Sequence of Intercellular adhesion molecule (ICAM-1), Integrin alpha-L/beta-2 (P05362 whole entry, further chain): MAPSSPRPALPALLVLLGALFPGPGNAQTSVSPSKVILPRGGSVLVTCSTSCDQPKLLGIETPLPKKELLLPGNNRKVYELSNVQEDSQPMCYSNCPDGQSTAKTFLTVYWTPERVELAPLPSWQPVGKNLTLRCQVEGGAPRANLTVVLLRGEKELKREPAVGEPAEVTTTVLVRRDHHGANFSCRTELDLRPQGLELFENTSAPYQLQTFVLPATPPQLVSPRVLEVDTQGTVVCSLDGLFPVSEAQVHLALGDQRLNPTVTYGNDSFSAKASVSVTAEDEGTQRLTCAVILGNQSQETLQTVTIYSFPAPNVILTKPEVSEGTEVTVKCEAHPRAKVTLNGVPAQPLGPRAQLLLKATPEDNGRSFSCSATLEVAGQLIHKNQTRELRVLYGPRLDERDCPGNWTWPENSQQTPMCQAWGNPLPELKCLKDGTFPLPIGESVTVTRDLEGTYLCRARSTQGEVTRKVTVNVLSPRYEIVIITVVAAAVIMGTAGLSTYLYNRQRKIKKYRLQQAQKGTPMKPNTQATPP
Sequence of Intercellular adhesion molecule (ICAM-1), Integrin alpha-L/beta-2 (P05107 whole entry): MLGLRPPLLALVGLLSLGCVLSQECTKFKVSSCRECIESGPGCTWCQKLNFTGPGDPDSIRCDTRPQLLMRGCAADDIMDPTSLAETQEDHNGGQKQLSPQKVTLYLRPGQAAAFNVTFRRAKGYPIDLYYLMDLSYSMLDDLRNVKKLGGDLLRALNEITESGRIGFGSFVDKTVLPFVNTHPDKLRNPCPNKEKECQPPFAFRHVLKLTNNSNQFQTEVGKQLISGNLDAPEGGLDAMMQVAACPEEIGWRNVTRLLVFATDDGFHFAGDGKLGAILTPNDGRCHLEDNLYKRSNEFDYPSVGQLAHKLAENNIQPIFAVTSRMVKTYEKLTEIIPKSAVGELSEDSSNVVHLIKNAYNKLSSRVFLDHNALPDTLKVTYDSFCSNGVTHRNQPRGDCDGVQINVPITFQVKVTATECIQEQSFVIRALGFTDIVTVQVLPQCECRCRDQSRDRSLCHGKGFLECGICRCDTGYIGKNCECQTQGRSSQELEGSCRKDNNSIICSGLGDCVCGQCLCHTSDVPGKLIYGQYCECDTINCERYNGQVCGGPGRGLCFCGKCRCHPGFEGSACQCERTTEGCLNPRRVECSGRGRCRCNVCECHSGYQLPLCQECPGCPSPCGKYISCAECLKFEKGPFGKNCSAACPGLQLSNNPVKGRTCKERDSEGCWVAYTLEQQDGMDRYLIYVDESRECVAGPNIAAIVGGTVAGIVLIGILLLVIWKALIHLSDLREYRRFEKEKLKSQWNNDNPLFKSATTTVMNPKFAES

## CC(C)c1ccccc1Sc1ccc(/C=C/C(=O)N2CCN(C(=O)c3ccncc3)CC2)cc1[N+](=O)[O-]
[1]
  IC50: 66 nM
JY
  IC50: 20 nM

## COC(=O)C1CN(C(=O)/C=C/c2ccc(Sc3ccccc3C(C)C)c([N+](=O)[O-])c2)CCN1 (configuration not stated)
[1]
  IC50: 60 nM
JY
  IC50: 98 nM

## CC(C)c1ccccc1Sc1ccc(/C=C/C(=O)N2CCOC(c3nnn[nH]3)C2)cc1[N+](=O)[O-] (configuration not stated)
[1]
  IC50: 20 nM
JY
  IC50: 2 nM

## CC(C)c1ccccc1Sc1ccc(/C=C/C(=O)N2CCC(S(=O)(=O)O)CC2)cc1[N+](=O)[O-]
[1]
  IC50: 90 nM

## CC(C)c1ccccc1Sc1ccc(/C=C/C(=O)N2CCNC(CO)C2)cc1[N+](=O)[O-] (configuration not stated)
[1]
  IC50: 280 nM
Water solubility
  Solubility: 5 µg/mL (≈ 11.3 µM)
[2]
  half-life: 1.9 h
[3]
  clearance: 53.3 mL/min/kg
Rattus norvegicus [4]
  Cmax: 0 ug m l-1
[5]
  bioavailability: 0%

## CC(C)c1ccccc1Sc1ccc(/C=C/C(=O)N2CCC(C(=O)O)CC2)cc1[N+](=O)[O-]
[1]
  IC50: 31 nM
[2]
  half-life: 1.15 h
[3]
  clearance: 13.2 mL/min/kg
JY
  IC50: 165 nM
[6]
  MRT: 3.5 h
Rattus norvegicus [4]
  Cmax: 0.5 ug m l-1
[5]
  bioavailability: 21%

## CNC(=O)N1CCN(C(=O)/C=C/c2ccc(Sc3ccccc3C(C)C)c([N+](=O)[O-])c2)CC1
[1]
  IC50: 25 nM

## CC(=O)N1CCN(C(=O)/C=C/c2ccc(Sc3ccccc3C(C)C)c([N+](=O)[O-])c2)CC1C(=O)O (configuration not stated)
[1]
  IC50: 680 nM

## O=C(O)C1CCCN(C(=O)/C=C/c2ccc(Sc3ccc4c(c3)OCCO4)c(C(F)(F)F)c2)C1 (configuration not stated)
Rattus norvegicus [7]
  MAP: 105 mmHg
Rattus norvegicus [8]
  HR: 397 beats min-1
[1]
  IC50: 25 nM
Rattus norvegicus [9]
  RPP: 40200 mmHg beats min-1
[10]
  clearance: 4.83 mL/min/kg
Rattus norvegicus [11]
  clearance: 5.67 mL/min/kg
Rattus norvegicus [12]
  MAP: 96 mmHg
Rattus norvegicus [13]
  RPP: 54000 mmHg beats min-1
Rattus norvegicus [14]
  MAP: 80 mmHg
Rattus norvegicus [15]
  HR: 391 beats min-1
Rattus norvegicus [16]
  HR: 393 beats min-1
Rattus norvegicus [17]
  RPP: 37500 mmHg beats min-1
Rattus norvegicus [18]
  T1/2: 2.3 h and 5.7 h
Rattus norvegicus [19]
  MAP: 105 mmHg
Rattus norvegicus [20]
  MAP: 128 mmHg
Rattus norvegicus [21]
  MAP: 107 mmHg
Rattus norvegicus [22]
  MAP: 98 mmHg
Rattus norvegicus [23]
  RPP: 38100 mmHg beats min-1
Rattus norvegicus [24]
  HR: 400 beats min-1
Rattus norvegicus [25]
  MAP: 95 mmHg
Rattus norvegicus [26]
  HR: 419 beats min-1
Rattus norvegicus [27]
  RPP: 46700 mmHg beats min-1
Rattus norvegicus [28]
  HR: 382 beats min-1
Rattus norvegicus [29]
  MAP: 85 mmHg
Rattus norvegicus [30]
  MAP: 118 mmHg
Rattus norvegicus [31]
  RPP: 46400 mmHg beats min-1
Rattus norvegicus [32]
  HR: 396 beats min-1
Rattus norvegicus [33]
  HR: 379 beats min-1
Rattus norvegicus [34]
  RPP: 42700 mmHg beats min-1
Rattus norvegicus [35]
  HR: 399 beats min-1
Rattus norvegicus [36]
  RPP: 35100 mmHg beats min-1
Rattus norvegicus [37]
  MAP: 118 mmHg
JY
  IC50: 140 nM
Rattus norvegicus [38]
  HR: 376 beats min-1
[6]
  MRT: 5 h
Rattus norvegicus [39]
  RPP: 38100 mmHg beats min-1
Rattus norvegicus [40]
  MAP: 99 mmHg
Rattus norvegicus [4]
  Cmax: 1.5 ug m l-1
Rattus norvegicus [41]
  RPP: 31800 mmHg beats min-1
Canis familiaris [42]
  MRT: 5.7 h
Canis familiaris [43]
  Cmax: 3700 ng/mL
Rattus norvegicus [44]
  HR: 382 beats min-1
Rattus norvegicus [45]
  RPP: 41800 mmHg beats min-1
Rattus norvegicus [46]
  HR: 371 beats min-1
Rattus norvegicus [47]
  RPP: 32000 mmHg beats min-1
[5]
  F: 29% and 55%

## O=C(O)C1CCN(C(=O)/C=C/c2ccc(Sc3ccc4c(c3)OCCO4)c(C(F)(F)F)c2)CC1
[1]
  IC50: 30 nM
[2]
  half-life: 3.9 h
[3]
  clearance: 2 mL/min/kg
JY
  IC50: 150 nM
[6]
  MRT: 6.7 h
Rattus norvegicus [4]
  Cmax: 2.8 ug m l-1
[5]
  bioavailability: 39%

## CC(C)c1ccccc1Sc1ccc(/C=C/C(=O)N2CCNCC2)cc1[N+](=O)[O-]
[1]
  IC50: 450 nM

## COC(=O)C1CNCCN1C(=O)/C=C/c1ccc(Sc2ccccc2C(C)C)c([N+](=O)[O-])c1 (configuration not stated)
[1]
  IC50: 340 nM

## CC(C)c1ccccc1Sc1ccc(/C=C/C(=O)N2CCNC(C(=O)N(C)C)C2)cc1[N+](=O)[O-] (configuration not stated)
[1]
  IC50: 75 nM

## CC(C)c1ccccc1Sc1ccc(/C=C/C(=O)N2CCN(C)CC2)cc1[N+](=O)[O-]
[1]
  IC50: 130 nM

## COC(=O)N1CCN(C(=O)/C=C/c2ccc(Sc3ccccc3C(C)C)c([N+](=O)[O-])c2)C(C(=O)O)C1 (configuration not stated)
[1]
  IC50: 130 nM

## CC(C)c1ccccc1Sc1ccc(/C=C/C(=O)N2CCCC(C(=O)O)C2)cc1[N+](=O)[O-] (configuration not stated)
[1]
  IC50: 30 nM
[2]
  half-life: 0.4 h
[3]
  clearance: 35 mL/min/kg
JY
  IC50: 90 nM
[6]
  MRT: 11.3 h
Rattus norvegicus [4]
  Cmax: 0.45 ug m l-1
[5]
  bioavailability: 19%

## CC(C)c1ccccc1Sc1ccc(/C=C/C(=O)N2CC=CC2C(=O)O)cc1C(F)(F)F (configuration not stated)
[1]
  IC50: 130 nM

## CC(=O)N1CCN(C(=O)/C=C/c2ccc(Sc3ccccc3C(C)C)c([N+](=O)[O-])c2)CC1 [A-286982]
[48]
  Cmax: 0 ug m l-1
Water solubility
  Solubility: < 1 µg/mL
Clearance after iv dose
  clearance: 45 mL/min/kg
[49]
  bioavailability: 0%

## CC(C)c1ccccc1Sc1ccc(/C=C/C(=O)N2CCC(=O)CC2)cc1[N+](=O)[O-]
[1]
  IC50: 60 nM
JY
  IC50: 240 nM

## CC(C)c1ccccc1Sc1ccc(/C=C/C(=O)N2CCC3(CC2)OCCO3)cc1[N+](=O)[O-]
[1]
  IC50: 55 nM

## COC(=O)C1CN(C(=O)/C=C/c2ccc(Sc3ccccc3C(C)C)c([N+](=O)[O-])c2)CCN1C (configuration not stated)
[1]
  IC50: 45 nM
JY
  IC50: 110 nM
